The values below come from ChEMBL document CHEMBL1135602 (J Med Chem, 2002).

Where “and” joins values, the source holds several entries; their conditions need not be identical. Identical values can stand only once.

Data set [1] in a line: Safety ratio is cytotoxicity to KB cells/IC50 TM4. The data set is classed as toxicity, cell-based. Conditions: human, KB cells (epidermoid carcinoma); read-out: Safety ratio. An outline of the steps: (§1)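 Ratio of the cytotoxicity IC50 (KB or BC cells, Skehan protocol) to the antiplasmodial IC50 against TM4/8.2 (wild-type DHFR). […] Label was added after 24 h and cultures ran a further 18-24 h.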

For data set [2], the system named is Plasmodium falciparum. Put plainly: In vitro antiplasmodial activity (IC50) against Plasmodium falciparum wtTM4/8.2. The data set is classed as functional, organism-based.
In a further data set the target is T1, Dihydrofolate reductase (Homo sapiens, UniProt P00374).
T1 sequence (P00374 whole entry): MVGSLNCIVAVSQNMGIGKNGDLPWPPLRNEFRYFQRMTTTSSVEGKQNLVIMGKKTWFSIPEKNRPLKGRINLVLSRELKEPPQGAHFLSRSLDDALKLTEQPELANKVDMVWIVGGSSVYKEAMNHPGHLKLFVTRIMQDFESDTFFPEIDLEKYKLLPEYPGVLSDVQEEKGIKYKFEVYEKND
Put plainly: Cytotoxicity by selective inhibition against human dihydrofolate reductase (DHFR).

The nature of data set [3]: Safety ratio is cytotoxicity to vero cells/IC50 K1. The data set is classed as toxicity, cell-based. Conditions: monkey, read-out: Safety ratio. An outline of the steps:
(§2)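 Ratio of the cytotoxicity IC50 (vero, KB or BC cells, Skehan protocol) to the antiplasmodial IC50 against K1CB1 (C59R+S108N DHFR). […] Label was added at 24 h and cultures ran a further 18-24 h. Final DMSO was 0.1%.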

In data set [4] the test system is Bifunctional dihydrofolate reductase-thymidylate synthase (Plasmodium falciparum K1), P13922 [UNDEFINED MUTATION]. Put plainly: Ratio of Inhibition of the S108N mutant of dihydrofolate reductase (DHFR) to inhibition of wild type dihydrofolate reductase.
Chain of Bifunctional dihydrofolate reductase-thymidylate synthase (Plasmodium falciparum K1), P13922 [UNDEFINED MUTATION] (P13922 whole entry, looked up, stated change not applied): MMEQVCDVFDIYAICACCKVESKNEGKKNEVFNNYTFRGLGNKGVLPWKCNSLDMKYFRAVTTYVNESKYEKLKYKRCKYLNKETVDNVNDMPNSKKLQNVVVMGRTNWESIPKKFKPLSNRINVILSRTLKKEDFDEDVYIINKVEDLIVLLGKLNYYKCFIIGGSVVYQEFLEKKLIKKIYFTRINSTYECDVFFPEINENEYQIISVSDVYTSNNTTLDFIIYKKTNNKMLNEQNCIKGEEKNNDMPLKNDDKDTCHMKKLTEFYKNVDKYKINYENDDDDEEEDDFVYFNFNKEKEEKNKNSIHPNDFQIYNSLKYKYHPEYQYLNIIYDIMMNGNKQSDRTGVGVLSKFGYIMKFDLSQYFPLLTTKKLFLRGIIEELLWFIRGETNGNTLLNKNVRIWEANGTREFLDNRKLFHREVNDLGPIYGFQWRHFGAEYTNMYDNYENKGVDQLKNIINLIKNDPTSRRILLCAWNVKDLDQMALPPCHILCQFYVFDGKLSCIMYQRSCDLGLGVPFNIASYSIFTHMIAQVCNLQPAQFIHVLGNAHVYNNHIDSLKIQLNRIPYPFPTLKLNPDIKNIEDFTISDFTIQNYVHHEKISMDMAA
In data set [5] the target is Bifunctional dihydrofolate reductase-thymidylate synthase (Plasmodium falciparum K1, UniProt P13922, S108N). Put plainly: Inhibition of the S108N mutant of dihydrofolate reductase (DHFR). An outline of the steps:
(§3)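 Assay at 25 °C: 50 mM TES pH 7.0, 75 mM β-mercaptoethanol, 1 mg/mL BSA, 100 µM H2folate and 100 µM NADPH. NADPH oxidation followed at 340 nm. Ki derived from IC50 as Ki(1+[S]/Km), assuming competitive inhibition.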

The test system of data set [6] is Plasmodium falciparum. Put plainly: Safety ratio as cytotoxicity in vero cells relative to IC50 TM4. The data set is classed as functional.
The subject of data set [7] is Vero. Put plainly: (§4) Cytotoxicity by the selective inhibition against African green monkey kidney […] (vero cells). Conditions: Chlorocebus sabaeus.
The next data set deals with BC. Put plainly: Cytotoxicity against human breast cancer cells. The data set is classed as functional, cell-based.
The test system of data set [8] is Bifunctional dihydrofolate reductase-thymidylate synthase (Plasmodium falciparum K1), P13922 [UNDEFINED MUTATION]. Put plainly: Ratio of Inhibition of the C59R+S108N mutant of dihydrofolate reductase (DHFR) to inhibition of wild type dihydrofolate reductase.
Data set [9] is described as follows: Safety ratio is cytotoxicity to KB cells/IC50 K1. The data set is classed as toxicity, cell-based. Conditions: human, KB cells (epidermoid carcinoma); read-out: Safety ratio. An outline of the steps: as §2
Data set [10] in a line: Safety ratio is cytotoxicity to BC cells/IC50 TM4. The data set is classed as toxicity, cell-based. Conditions: human, BC cells (breast cancer); read-out: Safety ratio. An outline of the steps:
as §1

Data set [11] deals with Plasmodium falciparum. Put plainly: IC50 ratio against Plasmodium falciparum K1CB1/TM4. The data set is classed as functional.
In data set [12] the target is Bifunctional dihydrofolate reductase-thymidylate synthase (Plasmodium falciparum K1, UniProt P13922). Briefly: Inhibition of the C59R+S108N mutant of dihydrofolate reductase (DHFR). Put shortly:
as §3

Data set [13] addresses Bifunctional dihydrofolate reductase-thymidylate synthase (Plasmodium falciparum K1) (UniProt P13922). Briefly: Inhibition of Plasmodium falciparum wild-type dihydrofolate reductase (DHFR) relative to Pyrimethamine.
The test system of a further data set is KB. Put plainly: Cytotoxicity against human epidermoid carcinoma KB cell. The data set is classed as functional, cell-based.
Data set [14] can be described thus: Safety ratio is cytotoxicity to BC cells/IC50 K1. The data set is classed as toxicity, cell-based. Conditions: human, BC cells (breast cancer); read-out: Safety ratio. An outline of the steps: as §2
Data set [15] concerns the target Bifunctional dihydrofolate reductase-thymidylate synthase (Plasmodium falciparum K1) (UniProt P13922). Briefly: Inhibition of S108N mutant dihydrofolate reductase (DHFR)relative to Tmp. Put shortly:
(§5)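 Assayed at 25 °C in 50 mM TES pH 7.0, 75 mM β-mercaptoethanol, 1 mg/mL BSA, with 100 µM H2folate and 100 µM NADPH. A340 was followed. Ki was derived from IC50 = Ki(1+[S]/Km), assuming competitive inhibition.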

The target is the same in data set [16]. Put plainly: Inhibition of the wild-type dihydrofolate reductase (DHFR) relative to Tmp. Put shortly: as §5
A short description of data set [17]: Safety ratio is cytotoxicity to vero cells/IC50 k1. The data set is classed as toxicity, cell-based. Conditions: monkey, read-out: Safety ratio. An outline of the steps:
as §2

Data set [18] in a line: Safety ratio is cytotoxicity to vero cells/IC50 K1. Conditions: monkey. The data set is classed as toxicity, cell-based. An outline of the steps: as §2
For data set [19], the target named is Bifunctional dihydrofolate reductase-thymidylate synthase (Plasmodium falciparum K1) (UniProt P13922). Put plainly: Inhibition of the C59R+S108N mutant of dihydrofolate reductase (DHFR)relative to Tmp. Put shortly: as §5
Chain of Bifunctional dihydrofolate reductase-thymidylate synthase (Plasmodium falciparum K1) (P13922 whole entry, looked up): as the sequence (P13922 whole entry, looked up, stated change not applied) above
The subject of data set [20] is Vero. The data set is described as §4. The data set is classed as functional, cell-based. Particulars: Chlorocebus sabaeus.
The subject of data set [21] is Plasmodium falciparum. Briefly: Relative antiplasmodial activity (IC50) compared to Tmp against Plasmodium falciparum K1CB1 DHFR double-mutant (C59R/S108N). The data set is classed as functional.
Data set [22] has as its system Plasmodium falciparum. Put plainly: In vitro relative antiplasmodial activity (IC50) compared to Tmp against Plasmodium falciparum TM4/8.2 wild-type. The data set is classed as functional.

Chain of Bifunctional dihydrofolate reductase-thymidylate synthase (Plasmodium falciparum K1, UniProt P13922) (P13922 whole entry): as the sequence (P13922 whole entry, looked up, stated change not applied) above
Chain of Bifunctional dihydrofolate reductase-thymidylate synthase (Plasmodium falciparum K1, UniProt P13922, S108N) (P13922 whole entry, looked up, stated change not applied): as above

As to `CCCCCCc1nc(N)nc(N)c1-c1ccccc1`, the selectivity ratio in data set [1] was found to be 1880; in [3] it was 41; in data set [9], 87; in data set [10] it was 4470; in [14], 206. Also, the IC50 with Plasmodium falciparum [2] is 60 nM; in the data set with Vero [7], 55000 nM; in the data set on BC, 268000 nM; in the data set on KB, 113000 nM. Also, the Ki amounted to 15000 nM at Dihydrofolate reductase, 1.2 nM in data set [5] and 0.7 nM in [12]. The Ratio in data set [4] is 4; in [8] it was 2.3; in the data set with Plasmodium falciparum [11], 21.7. For the same compound, in the data set on Plasmodium falciparum [6], the Safety ratio was determined as 857. In addition, the Relative activity in data set [13] was determined as 0.5.
For `Nc1ncc(Cc2ccc(OCCCOc3cc(Cl)c(Cl)cc3Cl)cc2)c(N)n1`, the values for the Relative activity in data set [15], in data set [16] and in data set [19] were 0.2, 0.09 and 0.2, respectively. For the same compound, the IC50 was 3000 nM in the data set on Plasmodium falciparum [2], > 50000 nM in the data set with BC, 45000 nM with Vero [20] and > 50000 nM with KB. The values for the Ratio (in data set [4]; in data set [8]; in the data set on Plasmodium falciparum [11]) were 26.1, 43.4 and 1.2, respectively. Moreover, the Ki in data set [5] was 23.5 nM; in data set [12], 39.1 nM. In addition, in the data set on Plasmodium falciparum [6], the Safety ratio is 15 and >17. In addition, the selectivity ratio in data set [17] and in [18] was 13 in each case.
In the data set with Plasmodium falciparum [2], `COc1cc(Cc2cnc(N)nc2N)ccc1OCc1cc(OC)c(OC)c(OC)c1` yielded an IC50 of 300 nM. Besides, the Ki in data set [5] is 6.2 nM; in data set [12] it was 8.7 nM. Also, the Relative activity with Plasmodium falciparum [21] amounted to 0.2; in the data set on Plasmodium falciparum [22] it was 0.04. The Ratio with Plasmodium falciparum [11] is reported as 92.7.

For orientation: IC50 means the point on the concentration scale where inhibition reaches its midpoint. Broadly, the Ki is the dissociation constant of the complex between target and ligand, obtained from inhibition or displacement.
